PGC1a acetyl inh = modulators of PGC1a acetylation | U2OS PGC1a acetylation, AlphaScreen anti-acetyl-lysine; with virally co-expressed GCN5 acetyltransferase | hit rate 0.17% among 350,000 | inhibition, % at 15.6 µM;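 active = every replicate shows inhibition of at least 40%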
FGF22 binding = FGF22 (human) thermal shift binding; recombinant FGF22 thermal shift, SYPRO orange fluorescence; percent of sucrose octasulfate shift, DMSO zero; AID 651658; hit rate 1.5% among 340,000; Q9HCT0; activity (Tm shift, normalised), % at 9.99 µM;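 active = mean Tm shift, scaled 0 neutral to 100 positive control, at about 1.3% or above, every replicate too, limit read from the data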
Target sequence (Q9HCT0 whole entry, looked up): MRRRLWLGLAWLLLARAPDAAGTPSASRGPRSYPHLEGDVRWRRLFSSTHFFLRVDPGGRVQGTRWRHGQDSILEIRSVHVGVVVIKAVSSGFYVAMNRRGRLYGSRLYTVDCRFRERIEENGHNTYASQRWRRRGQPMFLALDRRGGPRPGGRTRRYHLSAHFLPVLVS
SIRT5 inh = blocks human SIRT5 desuccinylation of peptide. Q9NXA8. Purified SirT5, succinyl-peptide AMC, trypsin-coupled fluorescence. inhibition, % at 15 µM. hit rate 1.1% among 330,000. AID 652115; in the data active = inhibition above about 15%
Target sequence (Q9NXA8 whole entry, looked up): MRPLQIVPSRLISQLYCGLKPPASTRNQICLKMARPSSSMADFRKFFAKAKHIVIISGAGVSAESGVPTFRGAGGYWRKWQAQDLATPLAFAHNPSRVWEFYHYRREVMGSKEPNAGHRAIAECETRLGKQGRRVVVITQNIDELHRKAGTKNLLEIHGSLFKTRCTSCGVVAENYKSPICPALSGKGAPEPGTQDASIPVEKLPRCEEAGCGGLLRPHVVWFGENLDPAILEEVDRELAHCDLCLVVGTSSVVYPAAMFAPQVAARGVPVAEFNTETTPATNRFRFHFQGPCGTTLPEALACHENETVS
FN deposition inh = fibronectin deposition inhibition; AID 743247; inhibition, % at 12.6 µM; AH1F fibroblasts, Alexa488-fibronectin deposition fluorescence, overnight; hit rate 0.086% among 350,000;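 active = mean inhibition across replicates of 30% or more, regardless of how many single replicates reach that level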
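Material – AH1F fibroblast monolayer, labelled fibronectin deposition · Reagent – labelled fibronectin 24 nM · Timing – 1 h adhesion, overnight exposure · Measured by – fluorescence at 485 nm excitation, 525 nm emission · Read-out – inhibition of fibronectin deposition signal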
ERAP1 HTS inh = inhibitors of human ERAP1 aminopeptidase. Q9NZ08. recombinant ERAP1, Leu-AMC fluorescence, 60 min. inhibition, % at 10.7 µM. hit rate 0.15% among 340,000. AID 652197;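 active = mean replicate inhibition of at least 30%, or all replicates individually reaching that 30% level; inactive = mean below 30% and not every replicate reaching it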
Numbers stand for hits; – = inactive; · = no result given. Hits are enriched below; roughly 2.2% of the tested compounds scored in any of these assays.

SMILES | PGC1a acetyl inh | FGF22 binding | SIRT5 inh | FN deposition inh | ERAP1 HTS inh
C[C@@H]1CN([C@H](C)CO)C(=O)c2cc(NC(=O)Nc3cccc4ccccc34)ccc2O[C@@H]1CN(C)CC1CCCCC1 | – | – | – | · | –
COc1ccc(NC(=O)Nc2ccc3c(c2)C(=O)N([C@@H](C)CO)C[C@@H](C)[C@@H](CN(C)Cc2ccc(C(F)(F)F)cc2)OCCCC[C@@H](C)O3)cc1 | – | – | 17 | – | –
COc1ccc2c(C)cc(N3CCCCCC3)nc2c1 | – | – | – | – | –
CCCCOc1ccc(C(=O)C(CN2CCOCC2)c2ccccc2)cc1 (stereo not given) | 80 | · | · | · | ·
O=[N+]([O-])c1ccc2nc(-c3ccncc3)[nH]c2c1 | · | – | – | – | –
CCN1[C@@H]2Cn3c(ccc(C4=CCCC4)c3=O)[C@H]1[C@@H](C(=O)NC1CCCC1)[C@@H]2CO | – | – | – | · | –
O=C(O)CNC(=O)c1ccccc1Br | – | 43 | – | – | –
CCS(=O)(=O)Nc1ccc2c(c1)C(=O)N(C)[C@H]1CC[C@H](CC(=O)NCCOC)O[C@H]1CO2 | · | – | – | – | –
O=C(N/N=C/c1ccc([N+](=O)[O-])o1)C(=O)Nc1ccc(C(=O)O)cc1 | – | – | – | – | –
COc1ccccc1-c1ccccc1[C@H]1[C@@H](CO)N(C(=O)C2CC2)[C@H]1C#N | – | – | – | – | –
C[C@@H]1CN([C@@H](C)CO)C(=O)Cc2cc(NC(=O)Cc3ccccc3)ccc2O[C@H]1CN(C)Cc1ccc(C(F)(F)F)cc1 | – | – | – | – | –
COc1ccc(C(=O)C(CN2CCOCC2)c2ccccc2)cc1 (stereo not given) | – | – | – | · | –
CC(C)Oc1ccc(C2C(C#N)=C(N)Oc3c2oc(CO)cc3=O)cc1 (stereo not given) | · | 43.6 | – | · | –
O=C(NNC(=S)Nc1ccccc1)C1CCCCC1 | · | 44 | – | – | –
Cc1ccc(S(=O)(=O)CC(=O)Nc2ccc3nc(C)sc3c2)cc1 | – | – | 23.6 | – | –
COc1ccc(Cn2c(C)nc([N+](=O)[O-])c2SCC(=O)O)cc1[N+](=O)[O-] | – | – | – | – | –
CC(C)CC#Cc1cnc2c(c1)C(=O)N([C@@H](C)CO)C[C@@H](C)[C@H](CN(C)Cc1ccccn1)O2 | – | – | – | – | –
C/C=C/c1ccc2c(c1)O[C@H](CN(C)Cc1cccc(F)c1)[C@H](C)CN([C@@H](C)CO)S2(=O)=O | – | – | 19.1 | – | –
CO[C@@H]1CN(C)C(=O)c2ccc(NS(=O)(=O)c3ccccc3)cc2OC[C@H](C)N(Cc2cccnc2)C[C@H]1C | – | – | – | – | –
COc1cccc(-n2c(C)cc(/C=C3/C(=N)N4C(=NC3=O)SN=C4S(C)(=O)=O)c2C)c1 | – | 1.4 | – | – | –
O=C(Nc1ccc2c(c1)OCO2)N[C@@H]1CC[C@@H](CCNC(=O)C2CC2)O[C@H]1CO | – | – | – | – | –
O=C(NCCc1c[nH]c2ccccc12)c1ccccc1 | – | – | – | – | –
O=S1(=O)CC(N2CCCCC2)CN1Cc1ccccc1 (stereo not given) | – | – | – | – | ·
CCC(=O)N(C)C[C@H]1Oc2ncc(C#CC3(O)CCCC3)cc2C(=O)N([C@@H](C)CO)C[C@H]1C | – | – | -2.7 | · | –
O=C(O)c1ccc(CNCc2cccc(Cl)c2)cc1 | – | – | 21 | · | –
SMILES | PGC1a acetyl inh | FGF22 binding | SIRT5 inh | FN deposition inh | ERAP1 HTS inh
O=C(NCc1ccccc1)C1CCN(S(=O)(=O)N2CCOCC2)CC1 | – | · | · | – | ·
C/C(=N\NC(=O)c1cc(C)[nH]n1)c1ccc(-c2ccccc2)cc1 | 79 | – | – | – | –
COc1cccc(CN2CCN(C(c3ccccc3)c3ccccc3)CC2)c1O | – | – | 16 | – | –
C[C@@H]1CN([C@H](C)CO)S(=O)(=O)c2ccc(-c3cccnc3)cc2O[C@@H]1CN(C)C(=O)NC1CCCC1 | – | – | – | – | –
C#CCNc1cc(-c2ccccc2)nc2ncnn12 | · | 44 | – | – | –
COc1ccc(S(=O)(=O)N2CCC(C(=O)N[C@H](C(=O)NCc3ccccc3)C(C)C)CC2)cc1 | – | 44 | · | – | –
CCOC(=O)c1ccc(Nc2ncnc3ccc(C)cc23)cc1 | – | · | · | · | ·
Cn1cnc(CCNC(=O)C[C@@H]2CC[C@@H]3[C@H](COC[C@@H](O)CN3C(=O)Nc3ccc(Cl)cc3)O2)c1 | – | – | 19.5 | – | –
C/C(CC(=O)Nc1ccc2c(c1)OCCO2)=N\NC(=O)COc1ccc(C)cc1 | · | – | – | – | –
Cc1ccc(C(=O)N2CCN(c3ncccn3)CC2)cc1 | 80 | – | – | – | –
C[C@H]1CN([C@@H](C)CO)C(=O)c2cc(-c3ccc(C#N)cc3)cnc2O[C@H]1CN(C)C(=O)CN(C)C | – | – | – | – | –
Cc1ccc(N2CCN(C(=S)Nc3ccccc3)CC2)cc1 | · | 43 | – | – | –
COC(=O)[C@@]1(Cc2ccccc2)N=C(c2ccc(OCCCO)cc2)O[C@H]1c1ccccc1CN=[N+]=[N-] | · | – | 20 | · | –
Cc1noc(C)c1NC(=O)Nc1ccc2c(c1)C(=O)N([C@H](C)CO)C[C@@H](C)[C@H](CN(C)C(=O)Nc1ccc(C(F)(F)F)cc1)O2 | – | – | – | · | –
O=C(c1ccc(Cl)cc1)C1CCCN(C(=O)c2csnn2)C1 (stereo not given) | – | – | 112 | · | –
O=[N+]([O-])c1cc([N+](=O)[O-])c(Oc2ccc(F)cc2F)cc1NN1CCCCC1 | · | – | 17 | – | –
C[C@@H]1CN([C@H](C)CO)C(=O)c2cc(N(C)C)ccc2O[C@H]1CN(C)C(=O)Nc1ccc(F)cc1 | – | – | 34 | · | –
CN1C(=O)c2cc(NC(=O)NC3CCCC3)ccc2OC[C@@H]2O[C@H](CC(=O)O)CC[C@H]21 | – | – | – | – | –
COc1ccccc1CNS(=O)(=O)c1cccs1 | – | – | 89 | – | –
COc1ccc(CN(C)C[C@H]2OCCCC[C@@H](C)Oc3ccc(NC(=O)Nc4ccc(C(F)(F)F)cc4)cc3C(=O)N([C@H](C)CO)C[C@H]2C)cc1 | – | – | – | · | –
CCS(=O)(=O)c1nc(S(=O)(=O)c2ccc(Cl)cc2)c(N2CCC3(CC2)OCCO3)s1 | – | 43.2 | – | – | –
CCN1/C(=C/c2ccc3cc(C)cc(C)c3[n+]2CC)Sc2cc(C)ccc21 | · | – | – | – | 35
COc1ccc(S(=O)(=O)Nc2ccc3c(c2)CC(=O)N([C@@H](C)CO)C[C@H](C)[C@H](CN(C)S(=O)(=O)c2c(C)noc2C)O3)cc1 | – | – | – | – | –
Cn1nnnc1SCC(=O)N1N=C(c2ccc(Cl)cc2)CC1c1ccco1 (stereo not given) | – | – | – | – | –
CCCC#Cc1ccc2c(c1)[C@@H]1[C@@H](CCN1C(=O)C1CCCCC1)[C@@H](CO)N2 | – | · | – | – | –
O=C(c1ccncc1)N1CCCCN2[C@@H](CO)[C@H](c3ccc(-c4ccccc4)cc3)[C@@H]2C1 | – | – | – | · | –
Cc1ccc(S(=O)(=O)N2C[C@@H]3CCCC[C@@H]3[C@@H](C)[C@H]2c2cn(Cc3ccccc3)c3ncccc23)cc1 | – | – | 22 | · | –
S=C(Nc1ccc(Nc2ccccc2)cc1)N1CCN(c2ncccn2)CC1 | – | 43 | – | – | –

Screening results from PubChem BioAssay.
